The source of these data is paper PMC8201661 (Cell chemical biology, 2020).

Molecules are shown by their SMILES.

The subject of one data set is MM1.R. As to conditions: read-out: Previously reported cytotoxicity, MM1.R; ref Hideshima et al., 2001; cited from earlier work.
A further data set deals with RPMI 8226. As to conditions: cited from earlier work.
Data set [1] relates to RPMI 8226 cells. Kind of data set: Cell toxicity, WST-1 assay, RPMI 8226. As to conditions: Homo sapiens, RPMI-8226, 48 h, read-out: EC50 cytotoxicity, RPMI 8226. The class given is cell-based. (Formazan colour is commonly taken as a measure of viable cells.)
For data set [2], the system named is RPMI 8226 cells. Put plainly: Western blot for mono-/poly-Ub and PARP-1. The class given is cell-based, human. As to conditions: RPMI 8226 cells treated with various concentrations for 6 h. Put shortly: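 RPMI 8226 cells (1,000,000/well) given a range of test-compound concentrations (1000x DMSO stock) or DMSO for 6 h. Lysis in RIPA with protease inhibitors (5 min, ice), then sonication and clearing at 17000 x g. Protein by BCA. After SDS-PAGE and PVDF wet transfer, membranes blocked in 5% milk/TBST and probed for PARP-1 (1:1,000 in 5% BSA/TBST), mono/poly-ubiquitin and α-tubulin as loading control.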
On the technique in general: In western blotting, separated proteins are transferred to a membrane and probed.

For data set [3], the system named is 20S proteasome subunits PSMB5, PSMB10, PSMA5, PSMB1, and PSMB2. Put plainly: In situ competitive LC-MS/MS pull-down with probe 20. It counts as cell-based, human. As to conditions: RPMI 8226 cells, 100 nM 1 for 6 hours, then 10 μM 20; LFQ, n = 6. The method, boiled down:
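RPMI 8226 cells grown to confluence, then given fresh medium with 100 nM test compound (1000x DMSO stock) or DMSO for 6 h. Washed cells were sonicated in PBS. Lysate (2.32 mg/mL) got 10 μM alkyne probe, 1 h r.t. CuAAC used 30 μM biotin azide, 1 mM TCEP, 100 μM TBTA and 1 mM CuSO4 (1 h), then streptavidin enrichment and on-bead TCEP/iodoacetamide treatment. Trypsin digest, LC-MS/MS, LFQ ratios; n = 6 (3 biological × 2 technical).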

The subject of another data set is MM1.R cells. Kind of data set: Cell toxicity, WST-1 assay, MM1.R. It counts as cell-based. Conditions: Homo sapiens, MM.1R, 48 h, read-out: EC50 cytotoxicity, MM1.R. The method, boiled down: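 MM1.R cells grown in RPMI-1640 with 10% FBS, non-essential amino acids and penicillin/streptomycin at 37 °C, 5% CO2. Cells exposed to a range of test-compound concentrations for 24 h or 48 h. Viability read by WST-1 per manufacturer's protocol as values relative to control, n = 3. EC50 fitted from concentration–response.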

With `CC(C)C[C@H](NC(=O)[C@H](Cc1ccccc1)NC(=O)c1cnccn1)B(O)O` [bortezomib], the EC50 in the data set on MM1.R was 3 nM.
`CC(C)C[C@H](NC(=O)[C@H](CCc1ccccc1)NC(=O)CN1CCOCC1)C(=O)N[C@@H](Cc1ccccc1)C(=O)N[C@@H](CC(C)C)C(=O)[C@@]1(C)CO1` [carfilzomib]: the EC50 in the data set on RPMI 8226 was 5 nM.
Take `CC(C)CCCCC/C=C/C=C/C(=O)N[C@H](C(=O)N[C@H]1C[C@@H](O)CCNC(=O)/C=C/[C@H](C)NC1=O)[C@@H](C)O` [Compound 1, (2E,4E)-N-((2S,3R)-3-hydroxy-1-(((5S,8S,10S,E)-10-hydroxy-5-methyl-2,7-dioxo-1,6-diazacyclododec-3-en-8-yl)amino)-1-oxobutan-2-yl)-11-methyldodeca-2,4-dienamide]: the EC50 in the data set with RPMI 8226 cells [1] is 31 nM. In the data set on RPMI 8226 cells [2], the “PARP-1 Western blot (apoptosis marker)” value was “PARP-1 cleavage” and the “Ubiquitinated proteins (mono-/poly-ubiquitin Western blot)” value was “concentration-dependent increase in ubiquitinated proteins”. Further, the “Competition of 20-enriched PSMB5, PSMB10, PSMA5, PSMB1 and PSMB2” value in data set [3] is on record as > 50%. Moreover, the EC50 with MM1.R cells came out at 23 nM.
